Source: ChEMBL document CHEMBL1177762, “Identification of a sulfonamide series of CCR2 antagonists” (Bioorg Med Chem Lett, 2010)
Blank lines part the entries; values can stand above or below the molecule they belong to.

What was measured:
[1] = target: T1, C-C chemokine receptor type 2 (Homo sapiens, UniProt P41597); test: Antagonist activity at human CCR2 expressed in CHO cells assessed as inhibition of MCP1-induced [35S]-GTPgammaS binding after 3 hrs; format: functional, cell-based
Target sequence in this assay (P41597 whole entry): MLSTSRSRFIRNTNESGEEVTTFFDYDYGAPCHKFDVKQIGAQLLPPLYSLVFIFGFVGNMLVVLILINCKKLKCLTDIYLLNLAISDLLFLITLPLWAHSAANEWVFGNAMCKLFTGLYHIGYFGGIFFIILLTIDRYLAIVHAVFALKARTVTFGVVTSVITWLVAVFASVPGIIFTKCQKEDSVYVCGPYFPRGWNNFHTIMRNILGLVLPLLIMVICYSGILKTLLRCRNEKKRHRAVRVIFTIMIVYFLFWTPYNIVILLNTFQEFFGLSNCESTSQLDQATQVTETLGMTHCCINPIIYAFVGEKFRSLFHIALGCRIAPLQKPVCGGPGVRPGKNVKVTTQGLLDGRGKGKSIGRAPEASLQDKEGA

[2] = target: T1, C-C chemokine receptor type 2; test: Antagonist activity at CCR2 in human THP1 cells assessed as inhibition of CCL2-induced chemotaxis at 1 uM in presence of 0.1% human serum; format: functional, cell-based; conditions: THP-1
Method in brief: (§1)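 Boyden chamber (48-well) chemotaxis of THP-1 cells stimulated with CCL2. Foetal bovine serum or human serum was added to the assay buffer.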
Target sequence in this assay (P41597 whole entry, looked up): as the sequence (P41597 whole entry) above

[3] = target: T1, C-C chemokine receptor type 2; test: Antagonist activity at CCR2 in human THP1 cells assessed as inhibition of CCL2-induced chemotaxis at 1 uM in presence of 1% human serum; format: functional, cell-based; conditions: THP-1; method in brief: as §1
Target sequence in this assay (P41597 whole entry, looked up): as the sequence (P41597 whole entry) above

[4] = Lipophilicity, log D of the compound; format: physicochemical; conditions: octanol/water
[5] = Oral bioavailability in rat; format: ADME, organism-based; conditions: in vivo
[6] = Half life in iv dosed in rat; format: ADME, organism-based; conditions: in vivo
[7] = Half life in po dosed in rat; format: ADME, organism-based; conditions: in vivo
[8] = Clearance in rat; format: ADME, organism-based; conditions: in vivo
Rattus norvegicus = species on record: Rattus norvegicus; test: Volume of distribution in rat; format: ADME, organism-based; conditions: in vivo
[9] = target: Voltage-gated inwardly rectifying potassium channel KCNH2 (Homo sapiens, UniProt Q12809); test: Binding affinity to human ERG by fluorescence-polarization binding assay
Cytochrome P450 1A2 = target: T2, Cytochrome P450 1A2 (Homo sapiens, UniProt P05177); test: Inhibition of CYP1A2; format: ADME
T2 sequence (P05177 whole entry): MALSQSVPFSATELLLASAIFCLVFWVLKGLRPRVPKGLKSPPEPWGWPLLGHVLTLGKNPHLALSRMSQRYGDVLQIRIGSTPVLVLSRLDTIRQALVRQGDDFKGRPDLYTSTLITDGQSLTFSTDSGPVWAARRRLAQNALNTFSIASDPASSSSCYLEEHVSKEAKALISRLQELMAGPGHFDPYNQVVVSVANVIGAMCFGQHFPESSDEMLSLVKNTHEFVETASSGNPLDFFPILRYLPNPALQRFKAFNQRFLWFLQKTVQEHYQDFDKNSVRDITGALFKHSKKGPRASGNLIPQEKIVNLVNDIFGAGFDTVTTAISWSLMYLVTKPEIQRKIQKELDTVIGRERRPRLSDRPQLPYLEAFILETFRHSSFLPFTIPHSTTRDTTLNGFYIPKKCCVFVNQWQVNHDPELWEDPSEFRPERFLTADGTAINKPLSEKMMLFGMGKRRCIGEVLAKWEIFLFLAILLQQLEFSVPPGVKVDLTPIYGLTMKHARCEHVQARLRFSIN

Cytochrome P450 2C19 = Cytochrome P450 2C19 (Homo sapiens, UniProt P33261); test: Inhibition of CYP2C19; format: ADME
Chain of Cytochrome P450 2C19 (P33261 whole entry): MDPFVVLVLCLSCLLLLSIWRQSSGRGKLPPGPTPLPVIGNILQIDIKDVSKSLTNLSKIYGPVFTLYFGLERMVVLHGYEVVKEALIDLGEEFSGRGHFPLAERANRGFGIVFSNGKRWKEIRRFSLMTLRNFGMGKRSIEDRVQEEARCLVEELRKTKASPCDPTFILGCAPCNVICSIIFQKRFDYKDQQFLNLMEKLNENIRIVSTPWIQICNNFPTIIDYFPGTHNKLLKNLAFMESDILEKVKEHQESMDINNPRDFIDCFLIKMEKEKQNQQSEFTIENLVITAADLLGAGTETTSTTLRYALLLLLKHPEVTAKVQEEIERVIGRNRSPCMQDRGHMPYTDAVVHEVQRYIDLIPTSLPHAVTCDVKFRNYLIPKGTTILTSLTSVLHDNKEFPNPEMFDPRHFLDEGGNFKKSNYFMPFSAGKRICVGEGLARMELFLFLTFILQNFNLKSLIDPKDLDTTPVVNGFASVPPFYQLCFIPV

Cytochrome P450 2C9 = Cytochrome P450 2C9 (Homo sapiens, UniProt P11712); test: Inhibition of CYP2C9; format: ADME
Chain of Cytochrome P450 2C9 (P11712 whole entry): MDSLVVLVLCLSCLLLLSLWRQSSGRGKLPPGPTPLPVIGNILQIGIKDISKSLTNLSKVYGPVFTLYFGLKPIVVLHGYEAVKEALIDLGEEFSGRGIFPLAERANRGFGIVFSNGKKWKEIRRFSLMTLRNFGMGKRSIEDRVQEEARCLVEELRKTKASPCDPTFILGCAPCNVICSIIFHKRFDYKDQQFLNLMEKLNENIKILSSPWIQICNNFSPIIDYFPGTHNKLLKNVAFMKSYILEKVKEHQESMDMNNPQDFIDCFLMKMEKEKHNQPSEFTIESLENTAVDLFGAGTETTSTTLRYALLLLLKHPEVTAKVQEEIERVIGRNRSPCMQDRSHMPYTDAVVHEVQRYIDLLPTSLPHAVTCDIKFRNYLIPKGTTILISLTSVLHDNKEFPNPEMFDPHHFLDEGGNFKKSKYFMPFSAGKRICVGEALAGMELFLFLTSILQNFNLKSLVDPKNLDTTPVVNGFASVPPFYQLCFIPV

Cytochrome P450 2D6 = Cytochrome P450 2D6 (Homo sapiens, UniProt P10635); test: Inhibition of CYP2D6; format: ADME
Chain of Cytochrome P450 2D6 (P10635 whole entry): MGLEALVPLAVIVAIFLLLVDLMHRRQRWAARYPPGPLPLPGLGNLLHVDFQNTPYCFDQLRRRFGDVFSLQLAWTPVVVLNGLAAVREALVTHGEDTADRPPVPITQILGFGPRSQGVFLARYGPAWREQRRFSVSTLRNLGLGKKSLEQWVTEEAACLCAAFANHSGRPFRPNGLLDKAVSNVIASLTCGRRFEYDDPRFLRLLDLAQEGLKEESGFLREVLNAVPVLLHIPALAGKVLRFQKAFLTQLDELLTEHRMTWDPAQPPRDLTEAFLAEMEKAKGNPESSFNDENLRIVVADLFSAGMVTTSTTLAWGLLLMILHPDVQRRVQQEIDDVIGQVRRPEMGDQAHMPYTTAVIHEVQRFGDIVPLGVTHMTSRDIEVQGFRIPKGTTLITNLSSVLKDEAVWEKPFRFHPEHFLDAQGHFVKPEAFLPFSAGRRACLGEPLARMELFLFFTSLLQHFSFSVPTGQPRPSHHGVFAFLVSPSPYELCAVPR

Cytochrome P450 3A4 = Cytochrome P450 3A4 (Homo sapiens, UniProt P08684); test: Inhibition of CYP3A4; format: ADME
Chain of Cytochrome P450 3A4 (P08684 whole entry): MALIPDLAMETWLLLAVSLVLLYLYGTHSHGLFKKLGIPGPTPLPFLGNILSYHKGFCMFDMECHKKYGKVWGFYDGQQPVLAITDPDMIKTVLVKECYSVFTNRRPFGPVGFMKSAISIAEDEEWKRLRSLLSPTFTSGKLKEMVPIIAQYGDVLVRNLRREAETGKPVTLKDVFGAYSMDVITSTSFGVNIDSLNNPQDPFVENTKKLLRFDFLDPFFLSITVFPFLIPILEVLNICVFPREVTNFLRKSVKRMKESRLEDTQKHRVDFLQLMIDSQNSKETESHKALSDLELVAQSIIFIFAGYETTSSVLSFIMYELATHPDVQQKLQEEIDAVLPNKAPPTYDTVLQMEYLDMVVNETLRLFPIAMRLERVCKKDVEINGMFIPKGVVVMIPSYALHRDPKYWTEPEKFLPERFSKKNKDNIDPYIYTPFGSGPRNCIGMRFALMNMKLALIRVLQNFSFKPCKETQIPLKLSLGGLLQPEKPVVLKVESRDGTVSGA

[10] = target: T3, C-C chemokine receptor type 4 (Homo sapiens, UniProt P51679); test: Antagonist activity at CCR4; format: functional
T3 sequence (P51679 whole entry): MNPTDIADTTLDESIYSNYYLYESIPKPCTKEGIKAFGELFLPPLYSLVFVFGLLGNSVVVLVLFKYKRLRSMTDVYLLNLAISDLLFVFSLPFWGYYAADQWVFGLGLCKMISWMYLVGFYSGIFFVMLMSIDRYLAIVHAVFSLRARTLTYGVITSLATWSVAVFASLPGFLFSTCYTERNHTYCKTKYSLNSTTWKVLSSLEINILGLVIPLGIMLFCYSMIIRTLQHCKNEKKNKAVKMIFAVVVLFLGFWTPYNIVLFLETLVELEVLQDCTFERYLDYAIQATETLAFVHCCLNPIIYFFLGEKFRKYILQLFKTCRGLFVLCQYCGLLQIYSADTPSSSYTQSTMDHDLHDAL

[11] = target: C-C chemokine receptor type 5 (Homo sapiens, UniProt P51681); test: Antagonist activity at CCR5; format: functional
Chain of C-C chemokine receptor type 5 (P51681 whole entry): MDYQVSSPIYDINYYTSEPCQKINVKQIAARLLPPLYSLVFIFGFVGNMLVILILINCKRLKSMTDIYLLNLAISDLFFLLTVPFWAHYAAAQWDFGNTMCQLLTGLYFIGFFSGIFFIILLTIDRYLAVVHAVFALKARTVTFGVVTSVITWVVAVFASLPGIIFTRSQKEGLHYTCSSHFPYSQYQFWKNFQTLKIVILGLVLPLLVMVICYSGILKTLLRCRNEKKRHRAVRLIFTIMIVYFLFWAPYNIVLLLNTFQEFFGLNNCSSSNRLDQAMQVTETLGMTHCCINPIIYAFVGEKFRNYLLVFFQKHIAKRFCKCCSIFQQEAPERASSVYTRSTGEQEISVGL

[12] = target: T1, C-C chemokine receptor type 2; test: Inhibition of CCR2-mediated chemotaxis in human THP1 cells assessed as half life of reversibility at 10 uM after assay buffer exchange; format: cell-based; conditions: THP-1
Method in brief: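 THP-1 cells were preincubated with compound at 10 µM for 30 min. The assay buffer was then exchanged and CCL2-driven chemotaxis was stimulated periodically to generate a reversibility curve. The half-life of reversibility was taken from this curve.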
Target sequence in this assay (P41597 whole entry, looked up): as the sequence (P41597 whole entry) above

Albumin [13] = target: T4, Albumin (Homo sapiens, UniProt P02768); test: Binding affinity to immobilised human serum albumin by chromatographic analysis; format: ADME; conditions: isolated protein
T4 sequence (P02768 whole entry): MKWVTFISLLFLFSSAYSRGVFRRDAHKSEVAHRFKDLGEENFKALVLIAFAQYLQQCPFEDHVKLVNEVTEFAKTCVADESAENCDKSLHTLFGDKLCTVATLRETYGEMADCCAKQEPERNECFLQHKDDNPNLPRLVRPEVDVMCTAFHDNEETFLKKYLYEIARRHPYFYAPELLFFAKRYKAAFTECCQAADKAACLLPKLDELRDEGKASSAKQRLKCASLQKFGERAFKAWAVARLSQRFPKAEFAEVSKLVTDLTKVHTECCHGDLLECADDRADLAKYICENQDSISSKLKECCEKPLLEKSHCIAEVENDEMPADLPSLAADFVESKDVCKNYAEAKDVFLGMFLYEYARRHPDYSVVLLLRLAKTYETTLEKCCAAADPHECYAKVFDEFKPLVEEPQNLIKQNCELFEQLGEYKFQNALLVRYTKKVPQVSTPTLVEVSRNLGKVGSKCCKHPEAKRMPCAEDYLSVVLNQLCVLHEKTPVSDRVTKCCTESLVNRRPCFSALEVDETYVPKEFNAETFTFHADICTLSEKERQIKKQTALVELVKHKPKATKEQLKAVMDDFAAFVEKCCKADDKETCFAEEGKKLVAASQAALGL

Albumin [14] = target: T4, Albumin; test: Binding affinity to immobilised human serum albumin by ultrafiltration and biacore method; format: ADME; conditions: isolated protein
[15] = target: T5, C-C chemokine receptor type 1 (Homo sapiens, UniProt P32246); test: Antagonist activity at human CCR1 assessed as inhibition of MIP-1-alpha-induced [35S]-GTPgammaS binding after 3 to 4 hrs; format: functional
T5 sequence (P32246 whole entry): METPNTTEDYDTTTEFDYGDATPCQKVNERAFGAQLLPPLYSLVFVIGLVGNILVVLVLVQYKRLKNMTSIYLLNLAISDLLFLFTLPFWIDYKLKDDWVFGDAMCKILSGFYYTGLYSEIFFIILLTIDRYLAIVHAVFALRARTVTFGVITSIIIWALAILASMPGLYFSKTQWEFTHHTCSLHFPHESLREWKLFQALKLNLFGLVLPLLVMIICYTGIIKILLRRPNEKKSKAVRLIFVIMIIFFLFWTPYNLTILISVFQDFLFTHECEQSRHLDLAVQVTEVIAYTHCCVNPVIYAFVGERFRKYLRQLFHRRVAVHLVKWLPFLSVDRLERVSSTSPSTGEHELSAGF

[16] = target: C-C chemokine receptor type 2 (Mus musculus, UniProt P51683); test: Antagonist activity at mouse CCR2; format: functional
Chain of C-C chemokine receptor type 2 (Mus musculus, UniProt P51683) (P51683 whole entry): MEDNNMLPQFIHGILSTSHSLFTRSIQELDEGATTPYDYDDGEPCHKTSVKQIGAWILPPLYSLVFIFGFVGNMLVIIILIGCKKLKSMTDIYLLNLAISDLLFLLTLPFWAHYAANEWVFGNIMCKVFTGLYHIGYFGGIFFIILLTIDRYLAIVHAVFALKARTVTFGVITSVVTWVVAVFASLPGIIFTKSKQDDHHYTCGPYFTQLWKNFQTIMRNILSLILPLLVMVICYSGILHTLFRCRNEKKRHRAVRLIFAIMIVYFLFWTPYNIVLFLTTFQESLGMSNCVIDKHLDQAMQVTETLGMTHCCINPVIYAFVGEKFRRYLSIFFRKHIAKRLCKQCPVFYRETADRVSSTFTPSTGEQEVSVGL

[17] = target: C-C chemokine receptor type 1 (Homo sapiens) (UniProt P32246); test: Antagonist activity at human CCR1
[18] = target: C-C chemokine receptor type 1 (Homo sapiens) (UniProt P32246); test: Antagonist activity at CCR1
[19] = target: T1, C-C chemokine receptor type 2; test: Antagonist activity at CCR2 in human THP1 cells assessed as inhibition of CCL2-induced chemotaxis at 10 uM in presence of 1% human serum; format: functional, cell-based; conditions: THP-1; method in brief: as §1
Target sequence in this assay (P41597 whole entry, looked up): as the sequence (P41597 whole entry) above

Ki [1]: 1.26 nM
inhibition [2]: 67%
inhibition [3]: 37%
logD [4]: 0.8
bioavailability [5]: 97%
half-life [6]: 4.5 h
half-life [7]: 4.5 h
clearance [8]: 0.71 mL/min/kg
Vd (Rattus norvegicus): 0.12 L/kg
IC50 (Cytochrome P450 1A2): 39800 nM
IC50 (Cytochrome P450 2C19): 39800 nM
IC50 (Cytochrome P450 2C9): 21400 nM
IC50 (Cytochrome P450 2D6): 100000 nM
IC50 (Cytochrome P450 3A4): 100000 nM
Ki [10]: 794 nM
IC50 [11]: 251 nM
T1/2 [12]: 4.67 h
Compound: O=C(O)c1ccccc1Oc1ncc(Cl)cc1NS(=O)(=O)c1ccc(Cl)c(Cl)c1
IC50 [9]: > 31600 nM

Ki [1]: 3.16 nM
logD [4]: 0.4
Compound: O=C(O)c1ccc(Oc2ncc(Cl)cc2NS(=O)(=O)c2ccc(Cl)c(Cl)c2)cc1

Ki [1]: 20 nM
inhibition [2]: 36%
inhibition [3]: 5.4%
logD [4]: 2.32
Activity (Albumin [13]): > 98%
Activity (Albumin [14]): > 99.5%
Compound: O=S(=O)(Nc1cc(Cl)cnc1Oc1cccnc1)c1ccc(Cl)c(Cl)c1

Ki [1]: 2 nM
Compound: O=C(O)c1c(F)cccc1Oc1ncc(Cl)cc1NS(=O)(=O)c1ccc(Cl)c(Cl)c1

Ki [1]: 126 nM
Ki [15]: 126 nM
Ki [16]: 1000 nM
Compound: O=C(O)c1c(F)cccc1Oc1ccc(C(F)(F)F)cc1NS(=O)(=O)c1ccc(Cl)cc1

Ki [1]: 158 nM
Compound: O=C(O)c1ccccc1Oc1ccc(Cl)cc1NS(=O)(=O)c1ccccc1

Ki [1]: 1.58 nM
inhibition [2]: 42%
inhibition [3]: 33%
logD [4]: 0.44
Compound: O=C(O)c1cccc(Oc2ncc(Cl)cc2NS(=O)(=O)c2ccc(Cl)c(Cl)c2)c1

bioavailability [5]: 70%
half-life [6]: 6.5 h
half-life [7]: 5.9 h
clearance [8]: 0.6 mL/min/kg
Vd (Rattus norvegicus): 0.2 L/kg
IC50 (Cytochrome P450 1A2): 39800 nM
IC50 (Cytochrome P450 2C19): 11000 nM
IC50 (Cytochrome P450 2C9): 4170 nM
IC50 (Cytochrome P450 2D6): 53700 nM
IC50 (Cytochrome P450 3A4): 10000 nM
Ki [10]: 398 nM
IC50 [11]: 631 nM
Compound: O=C(O)c1ccccc1Oc1ccc(Cl)cc1NS(=O)(=O)c1ccc(Cl)c(Cl)c1

Ki [1]: 15.8 nM
logD [4]: 2.12
Compound: N#Cc1ccc(Oc2ncc(Cl)cc2NS(=O)(=O)c2ccc(Cl)c(Cl)c2)cn1

Ki [1]: 7.94 nM
Compound: O=C(O)c1ccccc1Oc1ccc(Cl)cc1NS(=O)(=O)c1cccc(Cl)c1

Ki [1]: > 3160 nM
Ki [17]: > 3160 nM
Compound: Cc1cccc(NS(=O)(=O)c2ccc(Cl)cc2)c1Oc1ccccc1C(=O)O

Ki [1]: 63.1 nM
Ki [17]: 1000 nM
Compound: N#Cc1ccc(Oc2ccccc2C(=O)O)c(NS(=O)(=O)c2ccc(Cl)cc2)c1

Ki [1]: 631 nM
Ki [18]: 631 nM
Compound: Cc1ccc(NS(=O)(=O)c2ccc(Cl)cc2)c(Oc2ccccc2C(=O)O)c1

Ki [1]: 31.6 nM
Ki [15]: 126 nM
Ki [16]: 251 nM
Compound: O=C(O)c1ccccc1Oc1c(F)cc(C(F)(F)F)cc1NS(=O)(=O)c1ccc(Cl)cc1

Ki [1]: 31.6 nM
inhibition [2]: 60%
inhibition [3]: 41%
Compound: O=C(O)c1ccccc1Oc1ncccc1NS(=O)(=O)c1ccc(Cl)c(Cl)c1

Ki [1]: 39.8 nM
inhibition [19]: 52%
Ki [17]: 251 nM
Compound: O=C(O)c1ccccc1Oc1ccc(F)cc1NS(=O)(=O)c1ccc(Cl)cc1

Ki [1]: 10 nM
inhibition [2]: 17%
inhibition [3]: 0%
logD [4]: -0.67
Compound: O=C(O)c1cncc(Oc2ncc(Cl)cc2NS(=O)(=O)c2ccc(Cl)c(Cl)c2)c1
